Data on 1 compound can be found in ChEMBL document CHEMBL3588805, “Characterization and Biological Activities of Ocellatin Peptides from the Skin Secretion of the Frog Leptodactylus pustulatus” (J Nat Prod, 2015).

In brackets after ≈: the same amount, converted by molar mass. Activity calls are given as the source filed them. The calls are words filed in the database; no cut-off is given here. Where a SMILES comes first, the peptide text is derived from it. A value given as a limit tells only on which side of the number the result lay.

The test system of series [1] is Salmonella enterica. The experiment in a line: Antibacterial activity against Salmonella choleraesuis ATCC 14028 assessed as inhibition of visible bacterial growth incubated at 37 degC for 24 hrs by CLSI protocol based method. It counts as functional. To be noted: ATCC 14028, 24 h. The method, boiled down:
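Strain grown at 37 °C in Mueller-Hinton broth to log phase (1 × 10^8 CFU/mL). Broth microdilution per CLSI (2012) with 2-fold peptide dilutions in Mueller-Hinton broth, 6.25–800 μg/mL, final inoculum 5 × 10^5 CFU/mL. Incubated 24 h, 37 °C, aerobic. MIC is the lowest concentration giving absorbance below 0.05 at 600 nm. Meropenem control. Triplicate, two independent experiments.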

Series [2] in a line: Toxicity in human RBC assessed as induction of hemolysis at antibacterial MIC (Escherichia coli ATCC 25922) incubated for 1 hr at 37 degC. It counts as cell-based, Erythrocyte. To be noted: human red blood cells (RBC), read-out: Activity. The method, boiled down:
(§1)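 Human RBCs collected in EDTA (1.8 mg/mL), washed three times, resuspended in 0.85% saline, mixed with an equal volume of peptide solution (100–800 μg/mL). 1 h at 37 °C, centrifuged at 10000g for 1 min, supernatant absorbance read at 550 nm. Saline and 0.1% (v/v) Triton X as 0 and 100% controls. % hemolysis = (A peptide − A saline)/(A Triton − A saline) × 100.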

In series [3] the test system is Escherichia coli. The experiment in a line: Antibacterial activity against Escherichia coli ATCC 25922 assessed as inhibition of visible bacterial growth incubated at 37 degC for 24 hrs by CLSI protocol based method. It counts as functional. The following applies: ATCC 25922, 24 h. In outline:
(§2)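 Broth microdilution per CLSI 2012. Strains grown at 37 °C in Mueller-Hinton broth to log phase (1 × 10^8 CFU/mL). Peptide 2-fold serial dilutions, 6.25–800 μg/mL, in Mueller-Hinton broth; final inoculum 5 × 10^5 CFU/mL per well. Aerobic incubation 24 h at 37 °C. MIC is the lowest concentration with no visible growth (A600 < 0.05). Meropenem control for Gram-negatives, oxacillin for S. aureus. Triplicate, two independent experiments.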

Series [4] can be described thus: Toxicity in human RBC assessed as induction of hemolysis at 800 ug/mL incubated for 1 hr at 37 degC. In kind it is cell-based, Erythrocyte. The following applies: human red blood cells (RBC), read-out: Activity. The method, boiled down:
as §1

In series [5] the test system is Escherichia coli. Briefly: Induction of morphological changes in Escherichia coli ATCC 25922 assessed as reduction in number of pili at 190 uM incubated for 24 hrs by atomic force microscopy. In kind it is functional, organism-based.
Series [6] deals with Escherichia coli. Briefly: Induction of morphological changes in Escherichia coli ATCC 25922 assessed as cell structural perturbation at 190 uM incubated for 24 hrs by atomic force microscopy. In kind it is functional, organism-based.
Series [7] in a line: Cytotoxicity against mouse NIH/3T3 cells at antibacterial MIC (Escherichia coli ATCC 25922) assessed as reduction in cell index incubated for 60 hrs. It counts as cell-based. To be noted: nih3t3, 60 h.
Series [8] has as its system Escherichia coli. The experiment in a line: Induction of morphological changes in Escherichia coli ATCC 25922 assessed as cell shape changes release at 190 uM incubated for 24 hrs by atomic force microscopy. In kind it is functional, organism-based.
In series [9] the test system is Klebsiella pneumoniae. The experiment in a line: Antibacterial activity against Klebsiella pneumoniae ATCC 700603 assessed as inhibition of visible bacterial growth incubated at 37 degC for 24 hrs by CLSI protocol based method. It counts as functional. The following applies: ATCC 700603, 24 h. The method, boiled down: as §2
Series [10] relates to Escherichia coli. Briefly: Induction of cell envelope morphological changes in Escherichia coli ATCC 25922 at 190 uM incubated for 24 hrs by atomic force microscopy. It counts as functional, organism-based.
The test system of series [11] is Escherichia coli. Briefly: Induction of morphological changes in Escherichia coli ATCC 25922 assessed as cell cytoplasmic content release at 190 uM incubated for 24 hrs by atomic force microscopy. It counts as functional, organism-based.
The test system of series [12] is Staphylococcus aureus. The experiment in a line: Antibacterial activity against Staphylococcus aureus […] assessed as inhibition of visible bacterial growth incubated at 37 degC for 24 hrs by CLSI protocol based method. In kind it is functional. The method, boiled down: as §2

A word on the MIC: it is the lowest concentration that inhibits growth of the organism. Take `CC[C@H](C)[C@H](NC(=O)[C@H](CCCCN)NC(=O)CNC(=O)[C@H](CCSC)NC(=O)[C@H](C)NC(=O)[C@H](Cc1cnc[nH]1)NC(=O)[C@H](C)NC(=O)[C@@H](NC(=O)[C@H](CC(C)C)NC(=O)[C@H](CCC(N)=O)NC(=O)[C@H](CCCCN)NC(=O)CNC(=O)[C@H](C)NC(=O)CNC(=O)[C@H](CCCCN)NC(=O)[C@@H](NC(=O)[C@@H](NC(=O)[C@H](CC(=O)O)NC(=O)[C@H](Cc1ccccc1)NC(=O)[C@@H](NC(=O)CN)C(C)C)[C@@H](C)CC)[C@@H](C)CC)[C@@H](C)CC)C(=O)N[C@@H](C)C(=O)N[C@@H](CCC(=O)O)C(=O)N[C@@H](CCCCN)C(=O)N[C@H](C(=O)NCC(=O)N[C@@H](CC(C)C)C(=O)N[C@@H](CC(N)=O)C(=O)N[C@@H](CCCCN)C(=O)N[C@@H](CC(=O)O)C(=O)NCC(=O)N[C@@H](CC(N)=O)C(=O)O)C(C)C` (H-GVFDIIKGAGKQLIAHAMGKIAEKVGLNKDGN-OH): the MIC is 240 µM (≈ 791 µg/mL) in series [1], 60 µM (≈ 198 µg/mL) in series [3], above 240 µM in series [9] and 240 µM (≈ 791 µg/mL) in series [12]. For the same compound, in series [2], the hemolysis at 1 h is 0.06%. Further, the hemolysis at 1 h, 800 ug/mL in series [4] amounted to 13.7%. Besides, the outcome in series [5], in [6], in series [8], in series [10] and in series [11] was Active. The Activity entry in [7] was “Non-toxic”.
